This note sets out measurements from ChEMBL document CHEMBL1795211, “Evaluation of NTF1836 as an inhibitor of the mycothiol biosynthetic enzyme MshC in growing and non-replicating Mycobacterium tuberculosis” (Bioorg Med Chem, 2011).

Values after ≈ are worked out from the molar mass of the structure shown. Active and inactive are the calls of the source. The rule behind the calls is not given here. Bounds are passed on as bounds.

In data set [1] the target is T1, L-cysteine:1D-myo-inositol 2-amino-2-deoxy-alpha-D-glucopyranoside ligase (Mycobacterium tuberculosis, UniProt P9WJM9).
T1 sequence (P9WJM9 whole entry): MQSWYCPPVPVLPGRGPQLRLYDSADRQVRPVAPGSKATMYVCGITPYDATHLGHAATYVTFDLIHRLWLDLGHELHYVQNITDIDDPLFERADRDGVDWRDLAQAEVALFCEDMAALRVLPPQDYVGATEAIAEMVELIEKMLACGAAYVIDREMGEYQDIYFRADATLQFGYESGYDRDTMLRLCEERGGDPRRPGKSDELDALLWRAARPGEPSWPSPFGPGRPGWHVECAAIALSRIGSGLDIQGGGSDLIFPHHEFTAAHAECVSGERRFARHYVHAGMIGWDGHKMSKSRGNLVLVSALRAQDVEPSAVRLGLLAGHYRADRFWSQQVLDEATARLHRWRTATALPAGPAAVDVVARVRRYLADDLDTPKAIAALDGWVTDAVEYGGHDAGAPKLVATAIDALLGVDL
Put plainly: Inhibition of Mycobacterium tuberculosis recombinant MshC assessed as production of Cys-GlcN-Ins from cysteine by HPLC based fluorescence assay.

For data set [2], the system named is Mycobacterium tuberculosis. Briefly: Antimycobacterial activity against mid-log phase of Mycobacterium tuberculosis CDC1551 isolated from patient after 7 days by 96 well plate assay. The format is functional. The following applies: CDC1551, 168 h.
The nature of data set [3]: Antimycobacterial activity against mid-log phase of Mycobacterium tuberculosis Erdman ATCC 35801 after 7 days by 96 well plate assay. The format is functional, Mycobacterium tuberculosis str. Erdman. To be noted: ATCC 35801, 168 h.
The next data set concerns Vero. Put plainly: Cytotoxicity against african green monkey Vero cells assessed as cell viability after 48 hrs by neutral red assay. The format is cell-based. To be noted: chlorocebus sabaeus.
For data set [4], the target named is T2, L-cysteine:1D-myo-inositol 2-amino-2-deoxy-alpha-D-glucopyranoside ligase (Mycobacterium tuberculosis) (UniProt P9WJM9).
T2 sequence (whole entry): T1 sequence (P9WJM9 whole entry)
Briefly: Inhibition of MshC in Mycobacterium tuberculosis Erdman ATCC 35801 assessed as reduction of Cys-GlcN-Ins accumulation at 10 to 80 uM after 7 days by HPLC based fluorescence assay. The following applies: Mycobacterium tuberculosis str. Erdman.

Data set [5] concerns Mycobacterium tuberculosis str. Erdman. Put plainly: Antimycobacterial activity against mid-log phase of Mycobacterium tuberculosis Erdman ATCC 35801 assessed as growth inhibition by measuring change on optical density at 600 nm after 7 days. The format is functional. Summed up:
(§1)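 Mid-log Erdman in 7H9 + ADS adjusted to OD600 0.08; 8 mL aliquots with 10–75 µM compound (from DMSO stock) in vented flasks, 7 d at 37 °C; duplicates with DMSO-matched control; growth read as 7-day change in OD600.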

For data set [6] the test system is unchanged. Briefly: Antimycobacterial activity against mid-log phase of Mycobacterium tuberculosis Erdman ATCC 35801 assessed as growth inhibition after 7 days by 96 well plate assay. The format is functional.
Data set [7] is described as follows: Antimycobacterial activity against mid-log phase of Mycobacterium tuberculosis Erdman ATCC 35801 assessed as reduction of viability at 50 to 75 uM after 7 days by 96 well plate assay relative to control. The format is functional, Mycobacterium tuberculosis str. Erdman.
Data set [8] is described as follows: Antimycobacterial activity against non-replicating Mycobacterium tuberculosis Erdman ATCC 35801 nutrient starvation model assessed as reduction viability at 90 uM after 15 days by 96 well plate assay. The format is functional, Mycobacterium tuberculosis str. Erdman. A digest of the protocol: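 Non-replicating Erdman from nutrient starvation in PBS + 0.05% Tween 80 for 6 weeks; compound dilutions then added and incubation continued 15 d; viable counts by plating serial dilutions on 7H9 agar with OADC; duplicate samples.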

Data set [9] in a line: Antimycobacterial activity against mid-log phase of Mycobacterium tuberculosis Erdman ATCC 35801 assessed as reduction of viability at 20 uM after 7 days by 96 well plate assay. The format is functional, Mycobacterium tuberculosis str. Erdman.
Data set [10] relates to Mycobacterium tuberculosis str. Erdman. Put plainly: Antimycobacterial activity against mid-log phase of Mycobacterium tuberculosis Erdman ATCC 35801 assessed as growth inhibition by measuring change on optical density at 600 nm at 30 to 50 uM after 7 days. The format is functional. A digest of the protocol:
as §1

For orientation: IC50 means the concentration at which inhibition is half-maximal. As to `CN(CCCNC(=O)c1ccc2c(c1)N(Cc1ccc(Cl)cc1)C(=O)c1ccccc1S2(=O)=O)C1CCCCC1`, in data set [1], the IC50 was found to be 330 µM.

Turning to `Cc1ccc(CN2C(=O)c3ccccc3S(=O)(=O)c3ccc(C(=O)NCCCN4CCCC4)cc32)c(C)c1`, the IC50 in data set [1] was 1400 µM. As for `CCN1C(=O)c2ccccc2[S+]([O-])c2ccc(C(=O)NCCCN3CCCCCC3)cc21` (racemic), in [1], the IC50 was no less than 3000 µM. `CC1CC(C)CN(CCCNC(=O)c2ccc3c(c2)N(Cc2ccccc2F)C(=O)c2ccccc2[S+]3[O-])C1` (racemic): in [1], the IC50 was greater than 3000 µM. The same measure, in the same setting: the figure for `CN(C)CCCNC(=O)c1ccc2c(c1)N(Cc1ccc(Cl)cc1)C(=O)c1ccccc1[S+]2[O-]` (racemic) is 340 µM; for `O=C(NCCCN1CCOCC1)c1ccc2c(c1)N(Cc1cccc(Cl)c1)C(=O)c1ccccc1[S+]2[O-]` (racemic) it is 500 µM. Regarding `CCC1CCCCN1CCCNC(=O)c1ccc2c(c1)N(Cc1cccc(Cl)c1)C(=O)c1ccccc1[S+]2[O-]` (racemic), the values for the MIC95 in data set [2] and in [3] were 32 µM (≈ 18.1 µg/mL) and 55 µM (≈ 31 µg/mL), respectively. Also, the IC50 in [1] was found to be 80 µM. In addition, the cytotoxic concentration with Vero is 100 µM. Regarding `CCCN(CCC)CCCNC(=O)c1ccc2c(c1)N(Cc1cccc(Cl)c1)C(=O)c1ccccc1[S+]2[O-]` (racemic), in data set [1], the IC50 amounted to 100 µM.

Regarding `CN(CCCNC(=O)c1ccc2c(c1)N(Cc1cccc(Cl)c1)C(=O)c1ccccc1[S+]2[O-])C1CCCCC1` (racemic), in [4], the inhibition result is “Active”. Also, the entries for the “growth inhibition (GI)” value in data set [5], in data set [6] and in data set [10] were “Dose-dependent effect”, “Dose-dependent effect” and 50%, respectively. Also, the values for the Activity in [7], in data set [8] and in [9] were 97%, 99% and 50%, respectively. Further, in data set [3], the MIC95 came to 28 µM (≈ 15.8 µg/mL). Also, the IC50 in [1] was 85 µM. Moreover, in the data set with Vero, the cytotoxic concentration came to 50 µM. Take `CC1CC(C)CN(CCCNC(=O)c2ccc3c(c2)N(Cc2cccc(Cl)c2)C(=O)c2ccccc2[S+]3[O-])C1` (racemic): in data set [1], the IC50 came out at 500 µM. In the case of `O=C(NCCCSC1CCCCC1)c1ccc2c(c1)N(Cc1cccc(Cl)c1)C(=O)c1ccccc1[S+]2[O-]` (racemic), the IC50 in data set [1] is no less than 1000 µM. On to `CC1CCCN(CCCNC(=O)c2ccc3c(c2)N(Cc2cccc(Cl)c2)C(=O)c2ccccc2[S+]3[O-])C1` (racemic), for which the MIC95 in [3] was found to be 55 µM (≈ 30.3 µg/mL). Also, the cytotoxic concentration with Vero was 100 µM. On to `CCCCN(C)CCCNC(=O)c1ccc2c(c1)N(Cc1cccc(Cl)c1)C(=O)c1ccccc1[S+]2[O-]` (racemic), for which, in data set [1], the IC50 worked out at 110 µM. With `O=C(NCCCN1CCCC1)c1ccc2c(c1)N(Cc1cccc(Cl)c1)C(=O)c1ccccc1[S+]2[O-]` (racemic), the MIC95 in data set [3] is 55 µM (≈ 28.7 µg/mL). Moreover, the IC50 in data set [1] was 100 µM. The cytotoxic concentration in the data set on Vero amounted to 50 µM.

Regarding `Cc1ccc(CN2C(=O)c3ccccc3S(=O)(=O)c3ccc(C(=O)NCCCN4CCOCC4)cc32)c(C)c1`, the concentration for half-maximal inhibition (IC50) in data set [1] was greater than 3000 µM.

`O=C(NCCCN1CCOCC1)c1ccc2c(c1)N(Cc1cccc(Cl)c1)C(=O)c1ccccc1S2`: the IC50 in data set [1] worked out at 800 µM. On the same count and under the same terms, the figure for `Cc1ccc(CN2C(=O)c3ccccc3[S+]([O-])c3ccc(C(=O)NCCCN(C)C4CCCCC4)cc32)c(C)c1` (racemic) is 2000 µM; for `CN(CCCNC(=O)c1ccc2c(c1)N(Cc1ccccc1)C(=O)c1ccccc1S2(=O)=O)C1CCCCC1` it is 500 µM. Take `O=C(NCCCN1CCCC1)c1ccc2c(c1)N(Cc1cccc(Cl)c1)C(=O)c1ccccc1S2`: the MIC95 in [3] worked out at 55 µM (≈ 27.8 µg/mL). Moreover, the IC50 in [1] worked out at 130 µM. The cytotoxic concentration in the data set with Vero amounted to 50 µM. In the case of `CN(CCCNC(=O)c1ccc2c(c1)N(Cc1ccccc1)C(=O)c1ccccc1[S+]2[O-])C1CCCCC1` (racemic), in data set [1], the IC50 was found to be 300 µM. For `O=C(NCCN1CCCCCC1)c1ccc2c(c1)N(Cc1cccc(Cl)c1)C(=O)c1ccccc1[S+]2[O-]` (racemic), the MIC95 in data set [3] worked out at 28 µM (≈ 15 µg/mL). Further, in [1], the IC50 was found to be 100 µM. The cytotoxic concentration in the data set on Vero was found to be 100 µM. In the case of `CN(CCCNC(=O)c1ccc2c(c1)N(Cc1cccc(Cl)c1)C(=O)c1ccccc1S2)C1CCCCC1`, the IC50 in data set [1] turned out to be 280 µM.

On to `O=C(NCCCN1CCOCC1)c1ccc2c(c1)N(Cc1cccc(Cl)c1)C(=O)c1ccccc1S2(=O)=O`, for which the IC50 in [1] stood at 3000 µM. As to `CN(CCCNC(=O)c1ccc2c(c1)N(Cc1ccc(F)cc1)C(=O)c1ccccc1[S+]2[O-])C1CCCCC1` (racemic), the IC50 in data set [1] was greater than 3000 µM. In [3], `CO[C@H]1/C=C/O[C@@]2(C)Oc3c(C)c(O)c4c(O)c(c(/C=N/N5CCN(C)CC5)c(O)c4c3C2=O)NC(=O)/C(C)=C\C=C\[C@H](C)[C@H](O)[C@@H](C)[C@@H](O)[C@@H](C)[C@H](OC(C)=O)[C@@H]1C` [RIFAMPIN] yielded an MIC95 of 0.24 µM (≈ 0.198 µg/mL).

Regarding `O=C(NCC1CCCN1)c1ccc2c(c1)N(Cc1cccc(Cl)c1)C(=O)c1ccccc1S2(=O)=O` (configuration not stated), the IC50 in data set [1] was 2500 µM.

As to `CCN(CC)CCCNC(=O)c1ccc2c(c1)N(Cc1ccc(C)cc1C)C(=O)c1ccccc1[S+]2[O-]` (racemic), the IC50 in data set [1] was greater than 3000 µM.

Turning to `CC1CCCN(CCCNC(=O)c2ccc3c(c2)N(Cc2ccccc2F)C(=O)c2ccccc2S3(=O)=O)C1` (configuration not stated), the IC50 in data set [1] was determined as 800 µM.
